Assays:
Salmonella typhimurium [1] = test: Mutagenic activity in Salmonella Typhimurium TA102 assessed as number of revertants at 10 ug/plate in absence of Wistar rat S9 liver homogenate; assay type: toxicity, organism-based; details: salmonella enterica subsp. enterica serovar typhimurium
Summary of the method: (§1)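 Salmonella/microsome plate test, with or without S9 from livers of male Wistar rats (~200 g). Strain markers and spontaneous revertant counts were routinely verified. Revertants are reported as mean ± standard error of triplicate plates. Strain-specific positive controls were used, with 2-aminoanthracene for all strains when S9 was present.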

Spodoptera littoralis [2] = test: Antifeedant effect against Spodoptera littoralis L6 larvae assessed as relative consumption rate at 10 ug, po after 72 hrs; assay type: functional
Summary of the method: (§2)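 Preweighed, newly emerged S. littoralis L6 larvae (20 per experiment) were orally cannulated with 10 µg in 2 µL DMSO; controls got solvent alone. Relative consumption and growth rates were calculated at 72 h on a dry-weight basis. Log-transformed weights were analysed by ANOVA with LSD tests.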

Salmonella typhimurium [3] = test: Mutagenic activity in Salmonella Typhimurium TA98 assessed as number of revertants at 0.01 ug/plate in absence of Wistar rat S9 liver homogenate; assay type: toxicity, organism-based; details: salmonella enterica subsp. enterica serovar typhimurium; summary of the method: as §1
Salmonella typhimurium [4] = test: Mutagenic activity in Salmonella Typhimurium TA98 assessed as number of revertants at 0.1 ug/plate in presence of Wistar rat S9 liver homogenate; assay type: toxicity, organism-based, Liver S9 fraction; details: salmonella enterica subsp. enterica serovar typhimurium; summary of the method: as §1
Salmonella typhimurium [5] = test: Mutagenic activity in Salmonella Typhimurium TA100 assessed as number of revertants at 0.01 ug/plate in presence of Wistar rat S9 liver homogenate; assay type: toxicity, organism-based, Liver S9 fraction; details: salmonella enterica subsp. enterica serovar typhimurium; summary of the method: as §1
Salmonella typhimurium [6] = test: Mutagenic activity in Salmonella Typhimurium TA98 assessed as number of revertants at 50 ug/plate in absence of Wistar rat S9 liver homogenate; assay type: toxicity, organism-based; details: salmonella enterica subsp. enterica serovar typhimurium
Summary of the method: (§3)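 Salmonella/microsome plate test (Ames) in strain TA98, with genetic markers and spontaneous revertant counts verified routinely. Run with and without S9 mix, the S9 being liver postmitochondrial supernatant from male Wistar rats of about 200 g. Doses ran from 0.01 to 100 µg/plate. Revertants are the mean of triplicate plates with standard error. Positive controls were 0.5 µg 4-nitroquinoline-N-oxide without S9 and 15 µg 2-aminoanthracene with S9.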

Salmonella typhimurium [7] = test: Mutagenic activity in Salmonella Typhimurium TA100 assessed as number of revertants at 0.01 ug/plate in absence of Wistar rat S9 liver homogenate; assay type: toxicity, organism-based; details: salmonella enterica subsp. enterica serovar typhimurium; summary of the method: as §1
Salmonella typhimurium [8] = test: Mutagenic activity in Salmonella Typhimurium TA100 assessed as number of revertants at 20 ug/plate in presence of Wistar rat S9 liver homogenate; assay type: toxicity, organism-based, Liver S9 fraction; details: salmonella enterica subsp. enterica serovar typhimurium; summary of the method: as §1
Salmonella typhimurium [9] = test: Mutagenic activity in Salmonella Typhimurium TA100 assessed as number of revertants at 10 ug/plate in absence of Wistar rat S9 liver homogenate; assay type: toxicity, organism-based; details: salmonella enterica subsp. enterica serovar typhimurium; summary of the method: as §1
Myzus persicae = test: Antifeedant effect against Myzus persicae assessed as inhibition index at 100 ug/cm2 relative to control; assay type: functional; design: scale not given: the % may be the effect or the level left
Summary of the method: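 Choice settling test on apterous adult M. persicae: 20 boxes of 10 aphids per treatment. Settling inhibition %SI = [1 − (%aphids on treated/%aphids on control surface)] × 100.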

Salmonella typhimurium [10] = test: Mutagenic activity in Salmonella Typhimurium TA102 assessed as number of revertants at 1 ug/plate in absence of Wistar rat S9 liver homogenate; assay type: toxicity, organism-based; details: salmonella enterica subsp. enterica serovar typhimurium; summary of the method: as §1
Salmonella typhimurium [11] = test: Mutagenic activity in Salmonella Typhimurium TA100 assessed as number of revertants at 1 ug/plate in absence of Wistar rat S9 liver homogenate; assay type: toxicity, organism-based; details: salmonella enterica subsp. enterica serovar typhimurium; summary of the method: as §1
Salmonella typhimurium [12] = test: Mutagenic activity in Salmonella Typhimurium TA98 assessed as number of revertants at 10 ug/plate in absence of Wistar rat S9 liver homogenate; assay type: toxicity, organism-based; details: salmonella enterica subsp. enterica serovar typhimurium; summary of the method: as §1
Salmonella typhimurium [13] = test: Mutagenic activity in Salmonella Typhimurium TA100 assessed as number of revertants at 50 ug/plate in presence of Wistar rat S9 liver homogenate; assay type: toxicity, organism-based, Liver S9 fraction; details: salmonella enterica subsp. enterica serovar typhimurium; summary of the method: as §1
Salmonella typhimurium [14] = test: Mutagenic activity in Salmonella Typhimurium TA98 assessed as number of revertants at 0.01 ug/plate in presence of Wistar rat S9 liver homogenate; assay type: toxicity, organism-based, Liver S9 fraction; details: salmonella enterica subsp. enterica serovar typhimurium; summary of the method: as §1
Salmonella typhimurium [15] = test: Mutagenic activity in Salmonella Typhimurium TA102 assessed as number of revertants at 50 ug/plate in absence of Wistar rat S9 liver homogenate; assay type: toxicity, organism-based; details: salmonella enterica subsp. enterica serovar typhimurium; summary of the method: as §1
Salmonella typhimurium [16] = test: Mutagenic activity in Salmonella Typhimurium TA100 assessed as number of revertants at 100 ug/plate in presence of Wistar rat S9 liver homogenate; assay type: toxicity, organism-based, Liver S9 fraction; details: salmonella enterica subsp. enterica serovar typhimurium; summary of the method: as §1
Salmonella typhimurium [17] = test: Mutagenic activity in Salmonella Typhimurium TA102 assessed as number of revertants at 50 ug/plate in presence of Wistar rat S9 liver homogenate; assay type: toxicity, organism-based, Liver S9 fraction; details: salmonella enterica subsp. enterica serovar typhimurium; summary of the method: as §1
Salmonella typhimurium [18] = test: Mutagenic activity in Salmonella Typhimurium TA100 assessed as number of revertants at 10 ug/plate in presence of Wistar rat S9 liver homogenate; assay type: toxicity, organism-based, Liver S9 fraction; details: salmonella enterica subsp. enterica serovar typhimurium; summary of the method: as §1
Salmonella typhimurium [19] = test: Mutagenic activity in Salmonella Typhimurium TA102 assessed as number of revertants at 0.1 ug/plate in absence of Wistar rat S9 liver homogenate; assay type: toxicity, organism-based; details: salmonella enterica subsp. enterica serovar typhimurium; summary of the method: as §1
Salmonella typhimurium [20] = test: Mutagenic activity in Salmonella Typhimurium TA102 assessed as number of revertants at 10 ug/plate in presence of Wistar rat S9 liver homogenate; assay type: toxicity, organism-based, Liver S9 fraction; details: salmonella enterica subsp. enterica serovar typhimurium; summary of the method: as §1
Salmonella typhimurium [21] = test: Mutagenic activity in Salmonella Typhimurium TA98 assessed as number of revertants at 0.1 ug/plate in absence of Wistar rat S9 liver homogenate; assay type: toxicity, organism-based; details: salmonella enterica subsp. enterica serovar typhimurium; summary of the method: as §1
[22] = system: Leptinotarsa decemlineata; test: Insecticidal activity against Leptinotarsa decemlineata assessed as mortality at 5 ug by hemolymph injection after 72 hrs; assay type: functional
Summary of the method: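 Adult L. decemlineata (20 beetles) were injected with 5 µg in DMSO through the metepimeron suture of the thorax. Beetles were kept on potato leaves. Symptoms and mortality were recorded up to 3 days, analysed by contingency tables and Abbott-corrected.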

Salmonella typhimurium [23] = test: Mutagenic activity in Salmonella Typhimurium TA98 assessed as number of revertants at 1 ug/plate in presence of Wistar rat S9 liver homogenate; assay type: toxicity, organism-based, Liver S9 fraction; details: salmonella enterica subsp. enterica serovar typhimurium; summary of the method: as §1
Salmonella typhimurium [24] = test: Mutagenic activity in Salmonella Typhimurium TA98 assessed as number of revertants at 50 ug/plate in presence of Wistar rat S9 liver homogenate; assay type: toxicity, organism-based, Liver S9 fraction; details: salmonella enterica subsp. enterica serovar typhimurium; summary of the method: as §3
Salmonella typhimurium [25] = test: Mutagenic activity in Salmonella Typhimurium TA100 assessed as number of revertants at 20 ug/plate in absence of Wistar rat S9 liver homogenate; assay type: toxicity, organism-based; details: salmonella enterica subsp. enterica serovar typhimurium; summary of the method: as §1
Salmonella typhimurium [26] = test: Mutagenic activity in Salmonella Typhimurium TA100 assessed as number of revertants at 0.1 ug/plate in presence of Wistar rat S9 liver homogenate; assay type: toxicity, organism-based, Liver S9 fraction; details: salmonella enterica subsp. enterica serovar typhimurium; summary of the method: as §1
Salmonella typhimurium [27] = test: Mutagenic activity in Salmonella Typhimurium TA98 assessed as number of revertants at 1 ug/plate in absence of Wistar rat S9 liver homogenate; assay type: toxicity, organism-based; details: salmonella enterica subsp. enterica serovar typhimurium; summary of the method: as §1
Salmonella typhimurium [28] = test: Mutagenic activity in Salmonella Typhimurium TA98 assessed as number of revertants at 100 ug/plate in absence of Wistar rat S9 liver homogenate; assay type: toxicity, organism-based; details: salmonella enterica subsp. enterica serovar typhimurium; summary of the method: as §3
Salmonella typhimurium [29] = test: Mutagenic activity in Salmonella Typhimurium TA98 assessed as number of revertants at 20 ug/plate in absence of Wistar rat S9 liver homogenate; assay type: toxicity, organism-based; details: salmonella enterica subsp. enterica serovar typhimurium; summary of the method: as §3
Salmonella typhimurium [30] = test: Mutagenic activity in Salmonella Typhimurium TA102 assessed as number of revertants at 20 ug/plate in absence of Wistar rat S9 liver homogenate; assay type: toxicity, organism-based; details: salmonella enterica subsp. enterica serovar typhimurium; summary of the method: as §1
Spodoptera littoralis [31] = test: Antifeedant effect against Spodoptera littoralis L6 larvae assessed as relative growth rate at 10 ug, po after 72 hrs; assay type: functional; summary of the method: as §2
Salmonella typhimurium [32] = test: Mutagenic activity in Salmonella Typhimurium TA102 assessed as number of revertants at 100 ug/plate in absence of Wistar rat S9 liver homogenate; assay type: toxicity, organism-based; details: salmonella enterica subsp. enterica serovar typhimurium; summary of the method: as §1
Salmonella typhimurium [33] = test: Mutagenic activity in Salmonella Typhimurium TA98 assessed as number of revertants at 100 ug/plate in presence of Wistar rat S9 liver homogenate; assay type: toxicity, organism-based, Liver S9 fraction; details: salmonella enterica subsp. enterica serovar typhimurium; summary of the method: as §3
Salmonella typhimurium [34] = test: Mutagenic activity in Salmonella Typhimurium TA102 assessed as number of revertants at 1 ug/plate in presence of Wistar rat S9 liver homogenate; assay type: toxicity, organism-based, Liver S9 fraction; details: salmonella enterica subsp. enterica serovar typhimurium; summary of the method: as §1

Row | Structure (SMILES) | Activity (Salmonella typhimurium [1]) | Activity (Spodoptera littoralis [2]) [mg] | Activity (Salmonella typhimurium [3]) | Activity (Salmonella typhimurium [4]) | Activity (Salmonella typhimurium [5]) | Activity (Salmonella typhimurium [6]) | Activity (Salmonella typhimurium [7]) | Activity (Salmonella typhimurium [8]) | Activity (Salmonella typhimurium [9]) | Activity (Myzus persicae) [%] | Activity (Salmonella typhimurium [10]) | Activity (Salmonella typhimurium [11]) | Activity (Salmonella typhimurium [12]) | Activity (Salmonella typhimurium [13]) | Activity (Salmonella typhimurium [14]) | Activity (Salmonella typhimurium [15]) | Activity (Salmonella typhimurium [16]) | Activity (Salmonella typhimurium [17]) | Activity (Salmonella typhimurium [18]) | Activity (Salmonella typhimurium [19]) | also measured
1 | CCCCCCCCCCCC[C@@H](O)[C@H]1CC[C@H]([C@H](O)CCCC[C@H](O)CCCCC[C@@H](O)CC2=CC(C)OC2=O)O1 (stereo not given in full) [ANNONACIN] | 221 | 20.53 | 33 | 21 | 135 | 21 | 150 | 139 | 104 | <40 | 277 | 125 | 34 | 99 | 36 | 169 | 88 | 430 | 145 | 296 | Activity (Salmonella typhimurium [20]): 430; Activity (Salmonella typhimurium [21]): 30; Activity [22]: 29.68%; Activity (Salmonella typhimurium [23]): 27; Activity (Salmonella typhimurium [24]): 25; Activity (Salmonella typhimurium [25]): 96; Activity (Salmonella typhimurium [26]): 139; Activity (Salmonella typhimurium [27]): 32; Activity (Salmonella typhimurium [28]): 14; Activity (Salmonella typhimurium [29]): 36; Activity (Salmonella typhimurium [30]): 204; Activity (Spodoptera littoralis [31]): 3.44 mg; Activity (Salmonella typhimurium [32]): 126; Activity (Salmonella typhimurium [33]): 28; Activity (Salmonella typhimurium [34]): 429
2 | CCCCCC[C@H](O)CCC[C@H](O)[C@H]1CC[C@H]([C@H]2CC[C@H]([C@H](O)CCCCCCCCCCCCC3=C[C@H](C)OC3=O)O2)O1 [SQUAMOCIN] | 108 | 20.35 | 27 | 39 | 147 | 10 | 154 | 135 | 69 | <40 | 182 | 114 | 18 | 118 | 36 | 93 | 102 | 99 | 142 | 243 | Activity (Salmonella typhimurium [20]): 419; Activity (Salmonella typhimurium [21]): 25; Activity [22]: 92.18%; Activity (Salmonella typhimurium [23]): 39; Activity (Salmonella typhimurium [24]): 36; Activity (Salmonella typhimurium [25]): 68; Activity (Salmonella typhimurium [26]): 137; Activity (Salmonella typhimurium [27]): 26; Activity (Salmonella typhimurium [28]): 6; Activity (Salmonella typhimurium [29]): 13; Activity (Salmonella typhimurium [30]): 98; Activity (Spodoptera littoralis [31]): 3.36 mg; Activity (Salmonella typhimurium [32]): 80; Activity (Salmonella typhimurium [33]): 31; Activity (Salmonella typhimurium [34]): 422
